Assay results published in PubChem BioAssay AID624268 (The Scripps Research Institute Molecular Screening Center, 2012).
Out of some 360,000 compounds screened, about 1,500 (0.42%) were called active. This is one part of a sample in which actives are shown more often than they occur.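 How the source made its calls: active means inhibition above a per-plate cutoff of the control wells' mean inhibition plus 3 SD (cut at about 5.5% in these data); inactive means the rest.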

test system: methionyl-tRNA synthetase (Trypanosoma brucei brucei); assay: T. brucei MetRS inhibitors, primary screen, biochemical, luminescence (AID 624268);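 further: 0% = DMSO wells median and 100% = median of wells with control inhibitor compound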; conditions: purified T. brucei MetRS, ATP depletion, Kinase-Glo luminescence; at 11.9 µM; active compounds read high
Procedure, shortened: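 Dosing: 11.9 µM compound single dose, 0.9% DMSO; Assay system: purified T. brucei MetRS enzyme; Measured by: Kinase-Glo luciferase luminescence reporting remaining unconsumed ATP; Schedule: 15 min plus 2 h at 25 °C.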

inhibition, inactive:
COc1cccc(NC(=O)N2CCC(NC(=O)C(Cc3cccc(C)c3)NC(C)=O)CC2)c1 (stereo not given) -0.33%, Cc1ccc(S(=O)(=O)N(C)C)cc1NC(=O)c1ccccc1Br -0.6%, CCCn1cc(S(=O)(=O)c2ccc(C)cc2)c(=O)c2cc(OCC)ccc21 -0.04%, CN1CCN(S(=O)(=O)c2ccc3[nH]cc(C(=O)O)c(=O)c3c2)CC1 1.71%, CC1(C)CC(=O)C=C(c2cccc3c2Oc2ccccc2S3)C1 -0.11%, O=C(c1cccs1)C1C(c2ccc(Br)cc2)NC(=S)NC1(O)C(F)(F)F (stereo not given) 0.24%, O=C(Oc1cccc(N2C(=O)C3C4c5ccccc5C(c5ccccc54)C3C2=O)c1)c1ccco1 (stereo not given) 0.29%, Cc1c(NC(=O)Nc2cccc([N+](=O)[O-])c2)c(=O)n(-c2ccccc2)n1C -0.43%, CCc1nc(C)cn1S(=O)(=O)c1cc([N+](=O)[O-])ccc1Cl -0.04%, Cc1ccc(CCCOC(=O)C[N+]2(C)CCCC2)cc1 -0.15%, Brc1cnc2ccccc2c1N1CCCCC1 -0.62%, O=C(Cc1ccc(S(=O)(=O)N2CCOCC2)s1)NCCC(c1ccccc1)c1ccccc1 -0.24%, O=C(COC(=O)c1ccc(F)cc1F)Nc1ncccn1 0.09%, CC(=O)C(CC(=O)N1CCCC1)C(=O)Nc1ccc(Cl)cc1 (stereo not given) -0.19%, CCCCn1c(-c2cccc(C)c2)nc2cc3[nH]c(=O)c(C(C)C)nc3cc21 -0.06%, CCN1CCCC1Cn1cnc2c([nH]c3cc(OC)ccc32)c1=O (stereo not given) 0.01%, CN(C(=O)CSc1nnc(-c2ccc3c(c2)OCO3)o1)C1CCS(=O)(=O)C1 (stereo not given) -0.28%, O=C(c1ccco1)N1CCN(CC(=O)N(C2CCCCC2)C2CCS(=O)(=O)C2)CC1 (stereo not given) -0.62%, CCN1CCCC1CNC(=O)Cn1cnc2ccc(S(=O)(=O)N3CCC(C)CC3)cc2c1=O (stereo not given) -0.14%, COc1ccc2[nH]c3nc(SCC(=O)NC4CC4)nnc3c2c1 0.12%, COCc1nnc(NC(=O)CS(=O)(=O)Cc2ccccc2)s1 0.23%, COCCN1C(=O)N(c2ccc(Cl)cc2)C(=O)C1CC(=O)Nc1cc(OC)cc(OC)c1 (stereo not given) 0.28%, Cc1c(O)c(C)c2c(c1O)C(=O)C[C@@H](c1ccccc1)O2 1.18%, O=C1COc2ccc(NC(=O)N3CCN(c4ccc(F)cc4)CC3)cc2N1 -0.82%, CC(C)(CNC(=O)c1cc(=O)[nH]c2ccccc12)N1CCOCC1 0.28%, Cc1cc(Nc2cccc(F)c2)n2ncnc2n1 0.76%, CCN=c1sc(C(=O)Nc2ccccc2)c(C)n1CC 0.54%, COc1ccc(CCNC(=O)COC(=O)C2CCCCC2)cc1 0.41%, CN1CCCN(C(=O)C2CCCCC2)CC1 -0.59%, Cc1ccc(S(=O)(=O)Nc2nc(CN3CCOCC3)nc3sc(C)c(C)c23)cc1 -0.08%, CCNC(=O)CC1C(=O)N(c2ccc(OC)cc2)C(=O)N1CCOC (stereo not given) -0.58%, Nc1cc(N)nc(SCc2cccc(F)c2)n1 -0.35%, CCCNS(=O)(=O)c1ccc2c(c1)CCCN2C(C)=O -0.19%, COc1ccc(CCNC(=O)C2CC3Cn4c(nc5cc(C)c(C)cc54)C3N2C)cc1 (stereo not given) 0.64%, Cc1cc(/C=N/n2cnnc2)c(C)n1-c1ccc2ncccc2c1 0.03%, O=C(Nc1nsc(-c2ccccc2)n1)c1ccncc1 -1.68%, COc1ccccc1NS(=O)(=O)N(C)C -0.33%, CC(C)Oc1ccc(Cc2n[nH]c(=S)n2Cc2ccccc2)cc1Cl -0.26%, CCN(CC(=O)Nc1c(F)cccc1F)C(=O)C1CCC1 -0.09%, CCOc1ccc(NC(=O)N2CC=C(n3c(=O)[nH]c4ccccc43)CC2)cc1 -0.02%, O=C(CN1C(=O)CC(c2ccccc2)S(=O)(=O)c2ccccc21)NC1CCCC1 (stereo not given) -0.4%, CCc1ccc(NC(=O)N2CCc3ccccc3C2)cc1 -0.43%, O=S(=O)(c1ccc(Cl)cc1)c1nc(-c2ccccc2F)oc1NCCN1CCOCC1 -0.33%, CN(C(=O)CSc1nnc(-c2ccc(C(C)(C)C)cc2)n1C)C1CCS(=O)(=O)C1 (stereo not given) -0.23%, OC(c1ccc(Cl)cc1)c1ncc(-c2ccc(Cl)cc2)[nH]1 (stereo not given) 2.49%, COCCn1c(SC(C)C(=O)NC2CC2)nnc1-c1cccc(C)c1 (stereo not given) -0.37%, CC(C)CCNC(=O)C1CCCN(S(=O)(=O)c2ccc(F)cc2)C1 (stereo not given) -0.46%, CC1(C(=O)NS(=O)(=O)c2cccc(F)c2)CCN1C(=O)c1cccc2ccccc12 (stereo not given) -0.25%, CCOn1c(=O)c(=O)n(O)c2ccccc21 0.13%, CC/C(O)=C1\C(=O)CC(C)(C)CC1=NCCc1nc2ccccc2[nH]1 0.39%, Cc1cccc(-c2cnc(C(O)c3cc(C)cc(C)c3)[nH]2)c1 (stereo not given) -0.08%, C[C@H]1CN(c2ccc(Br)cc2)C(=O)[C@@H]1CC(=O)Nc1ccc(Br)cc1 -0.7%, CCN(CC)C(=O)Cn1cc(S(=O)(=O)CC(=O)NCc2ccc3c(c2)OCO3)c2ccccc21 -0.63%, CCOC(=O)CN(C(=O)CN1CCOCC1)c1ccc(Br)cc1 -1.11%, O=C(Nc1ccccc1)c1ccccc1Br 0.92%, Cn1nc(C(F)(F)F)c(-c2ccc(F)cc2)c1NC(=O)CSCC(=O)O -1.21%, CCC(C(=O)Nc1ccc(C(C)C)cc1)c1ccccc1 (stereo not given) 0.33%, CCO[C@H]1OC(C(=O)O)=C[C@@H](C2CCCCC2)[C@@H]1CCCO -0.27%, O=S(=O)(c1ccccc1)c1nc(-c2ccccc2)oc1NCCCN1CCOCC1 0.27%, COc1ccc(C)cc1-n1nnnc1SCc1nc2ccccc2c(=O)[nH]1 0.31%, Cc1cc(C(=O)OCC(=O)Nc2ccc(F)c(F)c2)c(C)o1 0.47%, CCOc1ccc(C(C(=O)NC2CCCC2)N(C(=O)c2snc(C(N)=O)c2N)C2CCCC2)cc1 (stereo not given) -0.03%, CCCn1nc(C(=O)NNC(=O)CSCC(=O)Nc2cc(C)on2)c2ccccc2c1=O -0.27%, COc1ccc(-n2c(SCC(=O)NCc3cccs3)nnc2-c2ccoc2C)cc1 -0.5%, O=C1CC(C(=O)O)NC(=S)N1 (stereo not given) 0.05%, CCn1c(SCC(=O)N/N=C/C=C/c2ccccc2[N+](=O)[O-])nnc1-c1ccccc1 0.33%, O=C(c1ccc(N2CCCC2=O)cc1)N1CCN(c2ccc(C(F)(F)F)cc2[N+](=O)[O-])CC1 -0.05%, CN(CC(=O)NCc1ccc2c(c1)OCO2)CC(=O)Nc1ccc(F)c(F)c1F -0.42%, CCn1c(SCC(=O)Nc2ccccc2F)nc2c(c1=O)SC(C)C2 (stereo not given) -0.06%, CC(=O)C1(C)N(O)C(C)(C)C(c2cccs2)=[N+]1[O-] (stereo not given) -1.27%, Cc1nc(-c2ccc(Cl)cc2)sc1C1(C)CC(c2ccc(Br)cc2)=NO1 (stereo not given) 0.57%, O=C(O)C1CCN(c2ccc([N+](=O)[O-])cc2[N+](=O)[O-])CC1 0.21%, Cc1cccc(N2CCN(C(c3ccc(N(C)C)cc3)c3nnnn3C(C)(C)C)CC2)c1C (stereo not given) -1.18%, CC(C)CNC(=O)C1CCCN(S(=O)(=O)c2ccc(-n3cnnn3)cc2)C1 (stereo not given) -0.29%, CC1CN(S(=O)(=O)c2cccc(C(F)(F)F)c2)CN1C(=O)N1CCOCC1 (stereo not given) -0.97%

inhibition, active:
O=C(Cn1c2[n+](c3ccc(C(F)(F)F)cc31)CCCCC2)Nc1c(F)cccc1F 17.2%, Cc1ccc(N2C(=O)CC(NCc3ccc4c(c3)OCO4)C2=O)cc1Cl (stereo not given) 12.1%, O=C(NCC(O)c1nc2ccccc2[nH]1)c1ccc(Br)cc1 (stereo not given) 21%, O=C(CC(=O)Nc1ccc(Cl)c(Cl)c1)N/N=C/c1ccc(O)cc1 10.6%, O=C(CSCC(=O)Nc1cccc([N+](=O)[O-])c1)Nc1ccccc1 8.16%, c1ccc(CN=C2Nc3ccccc3CS2)nc1 11.2%, Cn1c(CCCOc2ccc(Cl)cc2Cl)n[nH]c1=S 7.11%, Cc1ccc(S(=O)(=O)c2c[nH]c3ccc(C)cc3c2=O)cc1 8.92%, O=C(NNc1cc(Cl)cc(Cl)c1)c1c(F)cccc1Cl 45.1%, Clc1ccccc1SCc1nc2ccccc2[nH]1 7.72%, COc1ccc(OCC(O)CNC(=O)Nc2ccc(Cl)cc2)cc1 (stereo not given) 60.1%, O=C(NCc1cccc(CNC(=O)Nc2cccc(O)c2)c1)Nc1cccc(O)c1 8.03%, COc1ccc(-n2c(SCC(=O)NCc3ccco3)nnc2-c2c[nH]c3ccccc23)cc1 6.44%, CC(C)(C)c1ccc(/C=C2\SC(=O)N=C2N)cc1 19.9%, Fc1ccc(NC(=S)N2CCc3[nH]c4ccccc4c3C2)cc1 9.22%, O=C(Cn1c(NCCO)nc2ccccc21)c1ccc(Cl)cc1Cl 8.55%, COc1ccc(-c2[nH]ncc2/C=N/NC(=O)c2cc(Br)ccc2O)c(OC)c1 5.88%, CC(=N\NC(=O)c1cc(Br)ccc1O)/C(=N/O)C(=O)Nc1ccccc1 7.43%, O=C1CCCN1CCCNc1ncnc2c1[nH]c1ccccc12 37.3%, Cc1ccc(CNC(=O)CSc2nnc3c(n2)[nH]c2ccc(F)cc23)cc1 15.6%
